Test results as given in ChEMBL document CHEMBL1123647, “(+)-cis-8-Hydroxy-1-methyl-2-(di-n-propylamino)tetralin: a potent and highly stereoselective 5-hydroxytryptamine receptor agonist” (1987).

Test system: Rattus norvegicus
Experiment: Effective dose required for half maximal decrease of 5-HTP formation after subcutaneous administration of compound in hemispheres (cortex) for rat brain
Type: functional
Details: sc
How it was run: (§1)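 Reserpinized rats (reserpine 5 mg/kg ip, in glucose solution with a little acetic acid). Compounds were dissolved in saline, pH near neutral, and given sc. Brain 5-HTP was measured by HPLC with electrochemical detection. ED50 is the dose giving a half-maximal decrease of 5-HTP formation in that brain part, from a dose-response curve of five to six dose levels, n = 3-4.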

Structure (SMILES)	ED50
CCCN(CCC)[C@@H]1CCc2cccc(OC)c2[C@H]1C	> 50 µmol/kg
CCCN(CCC)[C@@H]1CCc2cccc(O)c2C1	0.077 µmol/kg
CCCN(CCC)[C@@H]1CCc2cccc(OC)c2[C@@H]1C	0.77 µmol/kg
CCCN(CCC)[C@@H]1CCc2cccc(O)c2[C@H]1C	> 50 µmol/kg

Test system: Rattus norvegicus
Experiment: Effective dose required for half maximal decrease of DOPA accumulation after subcutaneous administration in striatum tissue of rat brain
Type: functional
Details: sc
How it was run: (§2)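 Reserpinized rats (reserpine 5 mg/kg ip) received compound in saline sc. Brain DOPA was measured by HPLC with electrochemical detection. ED50 is the dose giving a half-maximal decrease of DOPA formation, from a dose-response curve of three to five dose levels, n = 3. Maximal reduction was taken as 65% of control for limbic tissue and 80% for striatum.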

Structure (SMILES)	ED50
CCCN(CCC)[C@@H]1CCc2cccc(OC)c2[C@H]1C	> 50 µmol/kg
CCCN(CCC)[C@@H]1CCc2cccc(O)c2C1	> 45 µmol/kg
CCCN(CCC)[C@@H]1CCc2cccc(O)c2[C@@H]1C.Cl	> 50 µmol/kg
CCCN(CCC)[C@@H]1CCc2cccc(OC)c2[C@@H]1C	1.88 µmol/kg
CCCN(CCC)[C@@H]1CCc2cccc(O)c2[C@H]1C	> 50 µmol/kg

Test system: Rattus norvegicus
Experiment: Effective dose required for half maximal decrease of DOPA accumulation after subcutaneous administration in limbic tissue of rat brain
Type: functional
Details: sc
How it was run: as §2

Structure (SMILES)	ED50
CCCN(CCC)[C@@H]1CCc2cccc(OC)c2[C@H]1C	> 50 µmol/kg
CCCN(CCC)[C@@H]1CCc2cccc(O)c2C1	> 45 µmol/kg
CCCN(CCC)[C@@H]1CCc2cccc(O)c2[C@@H]1C.Cl	> 50 µmol/kg
CCCN(CCC)[C@@H]1CCc2cccc(OC)c2[C@@H]1C	1.71 µmol/kg
CCCN(CCC)[C@@H]1CCc2cccc(O)c2[C@H]1C	> 50 µmol/kg

Test system: Rattus norvegicus
Experiment: Effective dose required for half maximal decrease of 5-HTP formation after subcutaneous administration of compound in limbic tissue of rat brain
Type: functional
Details: sc
How it was run: as §1

Structure (SMILES)	ED50
CCCN(CCC)[C@@H]1CCc2cccc(OC)c2[C@H]1C	> 50 µmol/kg
CCCN(CCC)[C@@H]1CCc2cccc(O)c2C1	0.061 µmol/kg
CCCN(CCC)[C@@H]1CCc2cccc(OC)c2[C@@H]1C	0.53 µmol/kg
CCCN(CCC)[C@@H]1CCc2cccc(O)c2[C@H]1C	> 50 µmol/kg

Test system: Rattus norvegicus
Experiment: Effective dose required for half maximal decrease of 5-HTP formation after subcutaneous administration of compound in striatum tissue of rat brain
Type: functional
Details: sc
How it was run: as §1

Structure (SMILES)	ED50
CCCN(CCC)[C@@H]1CCc2cccc(OC)c2[C@H]1C	> 50 µmol/kg
CCCN(CCC)[C@@H]1CCc2cccc(O)c2C1	0.065 µmol/kg
CCCN(CCC)[C@@H]1CCc2cccc(OC)c2[C@@H]1C	0.6 µmol/kg
CCCN(CCC)[C@@H]1CCc2cccc(O)c2[C@H]1C	> 50 µmol/kg
